Results collected from several papers.
Lines come from different studies, so protocols differ.
SLCO1B3: Solute carrier organic anion transporter family member 1B3 (SLCO1B3, Homo sapiens, UniProt Q9NPD5)

CCC(CC)COC(=O)[C@H](C)N[P@](=O)(OC[C@H]1O[C@@](C#N)(c2ccc3c(N)ncnn23)[C@H](O)[C@@H]1O)Oc1ccccc1  CC50 (HEp-2; cell growth or viability, CCK-8; 5 days): 2.95 µM
O=C1CCC(N2C(=O)c3cccc(NCCc4cn(Cc5ccc(-c6nc7cc(-c8ccccc8)ccn7c6Nc6ccc(C(=O)O)cc6)cc5)nn4)c3C2=O)C(=O)N1 (centres unmarked)  CC50 (MCF7; cell growth or viability; 72 h): 108 µM
COCC(=O)N1CCC[C@H](C(=O)NCc2nc(-c3ccc(C#N)cc3)cs2)C1  scaled CLint (metabolic stability; male Sprague-Dawley rat, hepatocytes; 0.5 µM): 22 mL/min/kg
CC[C@@H](C)[C@@H](N)C(=O)OC[C@H]1O[C@@](C#N)(c2ccc3c(N)ncnn23)[C@H](O)[C@@H]1O  CC50 (HEp-2; cell growth or viability, CCK-8; 5 days): > 100 µM
O=C(Nc1ccc(S(=O)(=O)O)c2ccccc12)c1ccc(=O)oc1  CC50 (TZM-bl; cell growth or viability, resazurin): > 12.5 µM
COc1ccc2c(c1)CN(C(=O)CCN1CCC(Cc3ccccc3)CC1)CC[S@@+]2[O-]  clearance (male human, plasma; intravenous, 0.15 mg/kg, healthy volunteers): 223 mL/min
COCC(=O)N1CCC[C@H](C(=O)NCc2nc(-c3ccccc3)cs2)C1  scaled CLint (metabolic stability; human, liver microsomes; 0.5 µM): 7.8 mL/min/kg
N#C[C@@]1(c2ccc3c(N)ncnn23)O[C@H](COC(=O)C2CCCCC2)[C@@H](O)[C@H]1O  CC50 (HEp-2; cell growth or viability, CCK-8; 5 days): 44.7 µM
Nc1ccn([C@@H]2O[C@H](CO)[C@@H](O)C2(F)F)c(=O)n1  viability (MCF7; cell growth or viability, MTT; 10 µg/mL, 24 h): 20.7%
CC(C)C(=O)OC[C@H]1O[C@@H](n2ccc(NO)nc2=O)[C@H](O)[C@@H]1O  CC50 (HEp-2; cell growth or viability, CCK-8; 5 days): 50.1 µM
NCCOCC(=O)N1CCC[C@H](C(=O)NCc2nc(-c3ccc(C4CC4)cc3)cs2)C1  microsomal CLint (metabolic stability; human, liver microsomes; 0.5 µM): < 3 µL/min/mg
NC/C(=C\F)COc1cccc(Cn2c(=S)[nH]c(=O)c3[nH]cnc32)c1  inhibition (SLCO1B3; transporter uptake, inhibitor; 30 µM): < 50%
C[C@H]1CN(c2ccc(C3CCC(=O)NC3=O)cc2F)CCN1CC12CCC(NS(=O)(=O)c3ccc(Nc4ncc(C(F)(F)F)c(N5CCC[C@](C)(O)C5)n4)c(F)c3)(CC1)CO2 (some centres unmarked)  scaled CLint (metabolic stability; human, liver microsomes; 1 µM): 22 mL/min/kg
O=C(O)COc1cccc(-c2nc(Nc3ccc4[nH]ncc4c3)c3ccccc3n2)c1  IC50 (SLCO1B3; transporter uptake, inhibitor): 1.55 µM
